Results gathered from unrelated publications.
Values after ≈ are worked out from the molar mass of the structure shown.

CCCn1c(O)nnc1SCC(=O)Nc1cc(C(F)(F)F)ccc1Cl
EC50 (Plasmodium falciparum; parasite growth, SYBR Green; 3D7): 66.6 nM

CC(C(=O)NCc1ccccc1)c1cccc(C(OC(=O)NCc2ccccc2)c2ccccc2)c1 (centres unmarked)
IC50 (FM3A; cell growth or viability; 48 h): 14000 nM

C[C@]12CC[C@@H](O)C[C@@H]1CC[C@@H]1[C@@H]2CC[C@]2(C)[C@@H]([N+](=O)[O-])CC[C@@H]12
ED50 (6 Hz seizures; mouse; intraperitoneal): 5.3 mg/kg

CCc1nc2nc(C)cc(Nc3cc(C)cc(C)c3)n2n1
EC50 (Plasmodium falciparum; parasite growth, SYBR Green; 3D7): 96.5 nM

CC(C(=O)NOCc1ccccc1)c1cccc(C(OC(=O)NOCc2ccccc2)c2ccccc2)c1 (centres unmarked)
IC50 (FM3A; cell growth or viability; 48 h): 11000 nM

CC(=O)c1c(Cc2ccccc2Cl)c[nH]c1C
EC50 (Plasmodium falciparum; parasite growth, SYBR Green; 3D7): 140 nM

Nc1ccc(C(=O)O)c(O)c1
MIC (Mycobacterium tuberculosis variant bovis; microbial growth; BCG): 0.125 µg/mL (≈ 0.816 µM)

NNC(=O)c1ccncc1
MIC (Mycolicibacterium aurum; microbial growth, agar dilution): 6.3 µg/mL (≈ 45.9 µM)

C[C@]1(O)CC[C@@]2(C)[C@@H](CC[C@@H]3[C@@H]2CC[C@]2(C)[C@@H]([N+](=O)[O-])CC[C@@H]32)C1
ED50 (6 Hz seizures; mouse; intraperitoneal): > 100 mg/kg

COc1cc2c(cc1OS(N)(=O)=O)CCN(Cc1cc(Br)c(OC)c(OC)c1)C2
GI50 (CNSSF-539; cell growth or viability, SRB): 22 nM

CC(C(=O)NCCc1ccccc1)c1cccc(C(OC(=O)NCCc2ccccc2)c2ccccc2)c1 (centres unmarked)
IC50 (FM3A; cell growth or viability; 48 h): 13000 nM

N.N.[Cl][Pt][Cl]
GI50 (COLO 205; cell growth or viability, ATP luminescence): 6.8 µg/mL

O=C1C(O)=C([C@H]2CC[C@H](c3ccc(Cl)cc3)CC2)C(=O)c2ccccc21
EC50 (Plasmodium falciparum; parasite growth, SYBR Green; 3D7): 0.45 nM

CCCCCCCCCCOc1cc2c(O)c(C(=O)OCC)cnc2cc1OCC
IC50 (Plasmodium falciparum; parasite growth, SYBR Green; DD2; blood stage): < 5.7 nM
